# Data published in ChEMBL document CHEMBL5030540 (J Med Chem, 2021).
# pEC50: −log10 of the molar value. Active and inactive are the calls of the source. The calls are words filed in the database; no cut-off is given here.
# Columns and labels:
# Mu-type opioid receptor [1] = target: T1, Mu-type opioid receptor (Homo sapiens, UniProt P35372); assay: Agonist activity at human MOR expressed in HEK-293T cells assessed as inhibition of forskolin-stimulated cAMP accumulation incubated for 30 mins by Glo-sensor cAMP assay relative to DAMGO; format: functional, cell-based; conditions: HEK293T
# In short: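 HEK293T cells transiently co-transfected with human MOR and a luciferase-based cAMP biosensor. Gαi-mediated cAMP inhibition read by luminescence. […] EC50 given as pEC50 ± SEM, triplicate runs.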
# Mu-type opioid receptor [2] = target: T1, Mu-type opioid receptor; assay: Agonist activity at human MOR receptor expressed in HTLA cells co-expressing TEV-fused-beta-arrestin2 assessed as induction of beta-arrestin2 recruitment by Tango assay relative to DAMGO; format: functional, cell-based
# In short: (§1)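 HTLA cells expressing TEV-fused β-arrestin2 transiently transfected with a human MOR Tango construct. β-arrestin2 recruitment measured. […] Mean pEC50 ± SEM and Emax% ± SEM from triplicate runs.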
# Mu-type opioid receptor [3] = target: T1, Mu-type opioid receptor; assay: Agonist activity at human MOR expressed in HEK293T cells assessed as inhibition of forskolin-stimulated cAMP accumulation incubated for 30 mins by Glo-sensor cAMP assay; format: functional, cell-based
# In short: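 HEK293T cells transiently co-transfected with human MOR and a luciferase-based cAMP biosensor. Gαi-mediated cAMP inhibition read by luminescence. EC50 given as pEC50 ± SEM, triplicate runs.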
# Mu-type opioid receptor [4] = target: T1, Mu-type opioid receptor; assay: Agonist activity at human MOR receptor expressed in HTLA cells co-expressing TEV-fused-beta-arrestin2 assessed as induction of beta-arrestin2 recruitment by Tango assay; format: functional, cell-based; in short: as §1
# [5] = target: Voltage-dependent L-type calcium channel subunit alpha-1C (Rattus norvegicus, UniProt P22002); assay: Displacement of [3H]Diltiazem from Cav1.2 in rat brain at 10 uM incubated for 120 mins by radiometric scintillation counting analysis; format: tissue-based; conditions: 2 h
# Mu-type opioid receptor [6] = target: T1, Mu-type opioid receptor; assay: Agonist activity at human MOR expressed in CHO-K1 cells co-expressing beta-arrestin2 assessed as beta-arrestin2 EFC recruitment measured after 90 mins by PathHunter assay; format: functional, cell-based
# In short: (§2)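 CHO-K1 cells stably expressing human μOR grown to confluency and seeded overnight at 37 °C, 5% CO2. 5× dilution series of compound in Opti-MEM added for 90 min at 37 °C. Detection reagent then added for 60 min at room temperature in the dark, and chemiluminescence read.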
# Mu-type opioid receptor [7] = target: T1, Mu-type opioid receptor; assay: Agonist activity at human MOR expressed in CHO-K1 cells co-expressing beta-arrestin2 assessed as beta-arrestin2 EFC recruitment measured after 90 mins by PathHunter assay relative to control; format: functional, cell-based; in short: as §2
# Mu-type opioid receptor [8] = target: T1, Mu-type opioid receptor; assay: Partial agonist activity at human MOR expressed in HEK293T cells co-expressing Galpha-RLuc8:Gbeta:Ggamma-GFP2 assessed as Galpha-i/o activation measured after TRUPATH assay; format: functional, cell-based; conditions: filed as partial agonist
# [9] = target: GABA-A receptor; anion channel (Rattus norvegicus) (UniProt O09028+P15431+P18506+P18508+P19969+P20236+P23574+P23576+P28471+P28473+P30191+P62813+P63079+P63138+Q91ZM7+Q9ES14); assay: Partial agonist activity at GABAA receptor in rat brain slice assessed as induction of receptor-mediated inhibitory postsynaptic current at 10 uM by Whole cell electrophysiology; format: tissue-based; conditions: filed as partial agonist
# In short: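 Horizontal VTA slices (200 μm) from male Sprague–Dawley rats. Whole-cell voltage clamp at −70 mV, 33 °C, KCl internal. GABAA IPSCs isolated with 10 μM DNQX and evoked by paired pulses every 10 s. Drug (10 μM) bath applied. Mean IPSC amplitude at minutes 4–7 of drug compared with the 4 min baseline.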
# Mu-type opioid receptor [10] = target: T1, Mu-type opioid receptor; assay: Partial agonist activity at human MOR expressed in HEK293T cells co-expressing Galpha-RLuc8:Gbeta:Ggamma-GFP2 assessed as maximal Gi-1 activation measured after 15 mins by BRET assay relative to control; format: functional, cell-based; conditions: filed as partial agonist
# [11] = target: Mu-type opioid receptor (Mus musculus) (UniProt P42866); assay: Partial agonist activity at mouse MOR expressed in HEK293T cells assessed as Nb33 recruitment by BRET assay relative to control; format: functional, cell-based
# In short: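 HEK293T cells transfected with murine MOR-NanoLuc (1 μg) and Nb33-Venus (4 μg) using PEI and used 48 h later. Cells in PBS given coelenterazine H (5 μM), ligand added at 5 min, BRET read 10 min later. Three-parameter fit; ≥3 independent trials in triplicate.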
# [12] = Toxicity in C57BL/6 mouse model assessed as charcoal distance travel at 15 mg/kg, sc measured after 3 hrs by gastrointestinal transit assay (reference value: 29.5 +/- 1 cm); format: organism-based; conditions: in vivo
# [13] = Toxicity in C57BL/6 mouse model assessed as conditioned place preference at 10 mg/kg, IP; format: organism-based; conditions: in vivo
# In short: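 Counterbalanced two-compartment place conditioning in C57BL/6J mice. […] Time on drug-paired side over a 20 min test compared with preconditioning by Welch-corrected t test.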
# T1 sequence (P35372 whole entry): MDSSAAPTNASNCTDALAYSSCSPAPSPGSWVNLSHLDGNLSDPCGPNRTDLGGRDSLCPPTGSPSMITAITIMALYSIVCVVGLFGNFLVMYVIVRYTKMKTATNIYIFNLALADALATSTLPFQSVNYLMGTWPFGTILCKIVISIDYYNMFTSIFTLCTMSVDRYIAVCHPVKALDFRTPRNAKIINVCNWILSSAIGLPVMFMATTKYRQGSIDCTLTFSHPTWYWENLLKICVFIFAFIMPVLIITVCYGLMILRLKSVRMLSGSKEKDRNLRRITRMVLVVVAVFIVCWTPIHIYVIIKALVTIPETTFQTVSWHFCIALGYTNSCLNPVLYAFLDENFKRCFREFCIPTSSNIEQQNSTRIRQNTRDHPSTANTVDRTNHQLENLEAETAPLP
# Mu-type opioid receptor (Mus musculus), sequence (P42866 whole entry): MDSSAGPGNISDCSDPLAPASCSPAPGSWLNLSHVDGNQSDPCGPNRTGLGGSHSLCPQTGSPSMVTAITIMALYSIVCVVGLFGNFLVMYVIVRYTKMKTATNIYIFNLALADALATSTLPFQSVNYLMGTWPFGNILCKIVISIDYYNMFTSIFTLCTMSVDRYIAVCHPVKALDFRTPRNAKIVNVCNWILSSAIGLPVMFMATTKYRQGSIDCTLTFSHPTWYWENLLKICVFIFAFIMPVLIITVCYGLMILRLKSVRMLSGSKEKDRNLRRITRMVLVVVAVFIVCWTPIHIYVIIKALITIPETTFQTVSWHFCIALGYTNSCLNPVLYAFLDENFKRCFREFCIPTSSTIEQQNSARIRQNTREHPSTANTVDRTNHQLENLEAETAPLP
# Voltage-dependent L-type calcium channel subunit alpha-1C, sequence (P22002 whole entry): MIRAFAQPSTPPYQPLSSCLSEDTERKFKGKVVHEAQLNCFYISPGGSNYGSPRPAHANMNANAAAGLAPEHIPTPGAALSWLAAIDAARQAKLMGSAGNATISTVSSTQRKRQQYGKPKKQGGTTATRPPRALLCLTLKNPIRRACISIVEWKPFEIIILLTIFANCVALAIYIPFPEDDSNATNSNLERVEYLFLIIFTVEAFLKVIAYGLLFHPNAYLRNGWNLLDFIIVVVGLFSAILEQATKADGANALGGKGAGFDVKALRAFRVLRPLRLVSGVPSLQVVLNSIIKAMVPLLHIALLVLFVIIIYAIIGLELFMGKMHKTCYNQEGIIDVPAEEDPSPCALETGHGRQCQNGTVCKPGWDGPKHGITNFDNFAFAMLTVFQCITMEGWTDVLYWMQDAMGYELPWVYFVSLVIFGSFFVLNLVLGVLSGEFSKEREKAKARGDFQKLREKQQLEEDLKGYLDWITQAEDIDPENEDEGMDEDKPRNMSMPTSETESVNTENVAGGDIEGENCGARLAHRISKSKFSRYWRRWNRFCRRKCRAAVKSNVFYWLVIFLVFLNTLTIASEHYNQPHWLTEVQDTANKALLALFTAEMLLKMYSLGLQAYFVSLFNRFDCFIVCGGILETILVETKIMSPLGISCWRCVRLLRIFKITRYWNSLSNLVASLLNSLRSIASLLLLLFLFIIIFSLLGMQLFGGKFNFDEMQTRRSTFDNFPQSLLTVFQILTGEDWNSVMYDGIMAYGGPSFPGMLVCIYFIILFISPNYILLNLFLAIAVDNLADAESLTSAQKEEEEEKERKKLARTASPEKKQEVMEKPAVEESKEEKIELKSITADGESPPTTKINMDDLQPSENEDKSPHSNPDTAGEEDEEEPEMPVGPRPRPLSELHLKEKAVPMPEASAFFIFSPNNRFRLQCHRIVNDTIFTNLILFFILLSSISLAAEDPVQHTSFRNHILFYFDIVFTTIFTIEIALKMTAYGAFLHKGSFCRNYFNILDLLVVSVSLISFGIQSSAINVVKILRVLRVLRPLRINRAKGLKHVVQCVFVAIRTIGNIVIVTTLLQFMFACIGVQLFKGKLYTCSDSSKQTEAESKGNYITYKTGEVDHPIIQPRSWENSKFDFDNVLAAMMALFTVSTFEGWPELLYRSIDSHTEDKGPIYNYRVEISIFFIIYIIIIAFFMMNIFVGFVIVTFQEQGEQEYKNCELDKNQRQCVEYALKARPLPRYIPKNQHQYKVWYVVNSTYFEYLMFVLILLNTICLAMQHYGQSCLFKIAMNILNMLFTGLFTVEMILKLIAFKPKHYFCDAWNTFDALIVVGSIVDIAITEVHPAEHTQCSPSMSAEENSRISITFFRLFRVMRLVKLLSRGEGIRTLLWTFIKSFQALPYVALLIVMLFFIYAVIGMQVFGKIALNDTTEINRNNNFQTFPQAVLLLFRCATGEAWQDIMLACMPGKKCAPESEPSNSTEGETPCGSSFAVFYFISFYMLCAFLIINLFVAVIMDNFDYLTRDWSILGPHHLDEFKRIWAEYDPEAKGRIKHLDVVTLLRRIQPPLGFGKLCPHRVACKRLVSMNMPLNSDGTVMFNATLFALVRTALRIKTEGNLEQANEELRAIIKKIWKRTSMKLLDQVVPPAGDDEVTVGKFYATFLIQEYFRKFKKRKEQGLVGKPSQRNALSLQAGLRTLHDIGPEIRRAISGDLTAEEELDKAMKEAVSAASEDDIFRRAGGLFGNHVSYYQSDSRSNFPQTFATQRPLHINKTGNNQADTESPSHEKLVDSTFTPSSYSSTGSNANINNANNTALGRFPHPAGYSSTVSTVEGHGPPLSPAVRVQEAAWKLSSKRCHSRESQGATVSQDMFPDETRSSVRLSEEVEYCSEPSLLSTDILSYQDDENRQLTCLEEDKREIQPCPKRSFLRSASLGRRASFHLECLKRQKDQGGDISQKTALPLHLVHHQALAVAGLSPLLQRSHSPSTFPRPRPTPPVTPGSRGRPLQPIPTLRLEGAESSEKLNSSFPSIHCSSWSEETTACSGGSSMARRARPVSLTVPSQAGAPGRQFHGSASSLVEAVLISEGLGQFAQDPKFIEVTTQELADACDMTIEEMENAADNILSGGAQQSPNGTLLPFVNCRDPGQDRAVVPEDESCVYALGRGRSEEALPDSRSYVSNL
Structure (SMILES),Emax (Mu-type opioid receptor [1]; filed as agonist) [%],Emax (Mu-type opioid receptor [2]; HTLA230) [%],pEC50 (Mu-type opioid receptor [3]),further results
CC[C@@H]1CN2CCc3c([nH]c4ccc(-c5ccoc5)c(OC)c34)[C@@H]2C[C@@H]1/C(=C\OC)C(=O)OC,90.8,< 20,7.07,–
CC[C@@H]1CN2CCc3c([nH]c4cccc(-c5ccoc5)c34)[C@@H]2C[C@@H]1/C(=C\OC)C(=O)OC,70.2,< 20,7.03,–
CC[C@@H]1CN2CC[C@@]3(O)C(=Nc4c(C)ccc(OC)c43)[C@@H]2C[C@@H]1/C(=C\OC)C(=O)OC,69.3,< 20,7.95,–
CC[C@@H]1CN2CC[C@@]3(O)C(=Nc4ccc(-c5ccoc5)c(OC)c43)[C@@H]2C[C@@H]1/C(=C\OC)C(=O)OC,100,31.3,6.27,pEC50 (Mu-type opioid receptor [4]): 5.09
CC[C@@H]1CN2CC[C@@]3(O)C(=Nc4ccc(-c5ccccc5)c(OC)c43)[C@@H]2C[C@@H]1/C(=C\OC)C(=O)OC,88.7,< 20,6.98,–
CC[C@@H]1CN2CCc3c([nH]c4ccc(-c5ccccc5)c(OC)c34)[C@@H]2C[C@@H]1/C(=C\OC)C(=O)OC,73.9,< 20,5.42,–
CC[C@@H]1CN2CCc3c([nH]c4c(C)ccc(OC)c34)[C@@H]2C[C@@H]1/C(=C\OC)C(=O)OC,83.9,< 20,7.15,–
CC[C@@H]1CN2CC[C@@]3(O)C(=Nc4cccc(C)c43)[C@@H]2C[C@@H]1/C(=C\OC)C(=O)OC,–,–,8.28,"Activity [5]: Active; Emax (Mu-type opioid receptor [6]): 31%; pEC50 (Mu-type opioid receptor [4]): 4.98; Emax (Mu-type opioid receptor [7]): < 20%; Activity (Mu-type opioid receptor [8]): Active; Activity [9]: Active; Emax (Mu-type opioid receptor [1]; filed as partial agonist): 108%; Emax (Mu-type opioid receptor [10]): 60%; Emax (Mu-type opioid receptor [2]; HTLA230, filed as partial agonist): 110%; Emax [11]: 20%"
CC[C@@H]1CN2CC[C@@]3(O)C(=Nc4cccc(OC)c43)[C@@H]2C[C@@H]1/C(=C\OC)C(=O)OC,95.5,< 20,–,–
CN1CC[C@]23c4c5ccc(O)c4O[C@H]2[C@@H](O)C=C[C@H]3[C@H]1C5 [MORPHINE],–,–,–,Activity [12]: 5.07 cm; Activity [13]: Toxic
CC[C@@H]1CN2CC[C@@]3(O)C(=Nc4c(-c5ccccc5)ccc(OC)c43)[C@@H]2C[C@@H]1/C(=C\OC)C(=O)OC,–,< 20,4.76,Emax (Mu-type opioid receptor [1]): < 20%
